ChEMBL document CHEMBL4433221, “Novel Sustainable-by-Design HDAC Inhibitors for the Treatment of Alzheimer's Disease” (ACS Med Chem Lett, 2019)
Values belong to the compound of their own block, whether it stands above or below them. The source made the active and inactive calls. The rule behind the calls is not given here.

Tests used:
[1] = Permeability of the compound at pH 7.4 PBS buffer at 100 uM measured upto 6 hrs by PAMPA-BBB assay
[2] = target: Histone deacetylase 1 (Homo sapiens, UniProt Q13547); assay: Inhibition of human recombinant HDAC1 at 10 uM using ZMAL (Z-(Ac)Lys-AMC fluorogenic substrate incubated for 90 mins by fluorescence method
[3] = target: T1, Protein deacetylase HDAC6 (Homo sapiens) (UniProt Q9UBN7); assay: Inhibition of human recombinant HDAC6 at 10 uM using ZMAL (Z-(Ac)Lys-AMC fluorogenic substrate incubated for 90 mins by fluorescence method
T1 sequence (whole entry): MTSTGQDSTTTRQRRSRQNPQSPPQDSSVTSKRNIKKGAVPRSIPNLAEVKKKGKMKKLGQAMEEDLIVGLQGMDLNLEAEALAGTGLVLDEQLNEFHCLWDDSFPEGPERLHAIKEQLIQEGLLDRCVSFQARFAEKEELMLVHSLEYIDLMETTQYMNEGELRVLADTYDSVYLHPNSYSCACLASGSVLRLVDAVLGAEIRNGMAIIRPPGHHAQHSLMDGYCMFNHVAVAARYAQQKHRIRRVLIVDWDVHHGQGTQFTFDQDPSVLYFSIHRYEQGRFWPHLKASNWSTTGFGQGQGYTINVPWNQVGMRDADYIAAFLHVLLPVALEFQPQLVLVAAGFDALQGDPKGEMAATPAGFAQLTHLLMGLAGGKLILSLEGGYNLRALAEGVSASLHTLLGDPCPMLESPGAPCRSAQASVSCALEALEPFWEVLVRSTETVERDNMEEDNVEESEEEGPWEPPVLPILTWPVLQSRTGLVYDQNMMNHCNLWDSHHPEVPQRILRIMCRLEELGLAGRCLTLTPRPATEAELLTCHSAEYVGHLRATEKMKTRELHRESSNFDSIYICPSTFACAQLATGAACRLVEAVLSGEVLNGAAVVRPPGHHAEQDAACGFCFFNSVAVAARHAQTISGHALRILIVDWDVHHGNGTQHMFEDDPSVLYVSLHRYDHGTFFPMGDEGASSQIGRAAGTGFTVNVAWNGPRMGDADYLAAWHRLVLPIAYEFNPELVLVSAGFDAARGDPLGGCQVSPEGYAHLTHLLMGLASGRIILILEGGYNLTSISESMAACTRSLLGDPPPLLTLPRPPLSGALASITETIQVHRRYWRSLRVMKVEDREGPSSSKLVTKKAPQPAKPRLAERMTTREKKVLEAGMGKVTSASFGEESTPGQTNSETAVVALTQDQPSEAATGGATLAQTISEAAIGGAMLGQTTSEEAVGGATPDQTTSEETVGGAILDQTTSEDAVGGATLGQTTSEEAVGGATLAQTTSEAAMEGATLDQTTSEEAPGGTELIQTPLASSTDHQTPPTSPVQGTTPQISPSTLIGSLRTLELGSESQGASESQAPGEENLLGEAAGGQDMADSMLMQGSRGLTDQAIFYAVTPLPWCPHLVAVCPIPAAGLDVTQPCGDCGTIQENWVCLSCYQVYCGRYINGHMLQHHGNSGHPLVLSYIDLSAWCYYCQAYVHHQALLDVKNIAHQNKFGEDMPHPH

[4] = Neurotoxicity against rat CGN cells assessed as cell viability at 25 uM incubated for 24 hrs by MTT assay; type: toxicity, cell-based; settings: read-out: Activity
Outline: (§1)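 Primary rat cerebellar granule neuron cultures were exposed for 24 h to 5, 25 or 50 μM. Viability was measured by MTT and expressed as percentage of untreated controls, as mean ± SE of at least three experiments, each run in triplicate.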

[5] = Neurotoxicity against rat CGN cells assessed as cell viability at 50 uM incubated for 24 hrs by MTT assay; type: toxicity, cell-based; settings: read-out: Activity; outline: as §1
[6] = test system: N9; assay: Immunomodulatory activity in mouse N9 cells assessed as reduction in LPS-induced iNOS expression at 5 to 25 uM incubated for 24 hrs by Western blot analysis; type: functional, cell-based
Outline: (§2)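 N9 mouse microglial cells stimulated with LPS (100 ng/mL) and treated at 5 and 25 μM. iNOS and MRC1 levels were read by Western blot with GAPDH as loading control. Densitometry is expressed as percentage of LPS-only cells, as mean ± SE of three independent experiments.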

[7] = test system: N9; assay: Immunomodulatory activity in mouse N9 cells assessed as increase in LPS-induced MRC1 expression at 5 to 25 uM incubated for 24 hrs by Western blot analysis; type: functional, cell-based; outline: as §2
[8] = species on record: Rattus norvegicus; assay: Neuroprotective activity against low serum/K+ deprivation-induced toxicity in rat CGN cells assessed as increase in cell viability at 5 to 25 uM pre-treated for 6 hrs followed by 24 hrs co-treatment with serum/K+ starvation and measured after 24 hrs by MTT assay; type: functional, cell-based
Outline: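 Primary rat cerebellar granule neurons were pretreated for 6 h, then cotreated for 24 h under low-serum and K+ deprivation to induce death. Viability was compared with control and deprivation-only conditions, with tacrine as reference compound.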

Histone deacetylase 1, sequence (Q13547 whole entry): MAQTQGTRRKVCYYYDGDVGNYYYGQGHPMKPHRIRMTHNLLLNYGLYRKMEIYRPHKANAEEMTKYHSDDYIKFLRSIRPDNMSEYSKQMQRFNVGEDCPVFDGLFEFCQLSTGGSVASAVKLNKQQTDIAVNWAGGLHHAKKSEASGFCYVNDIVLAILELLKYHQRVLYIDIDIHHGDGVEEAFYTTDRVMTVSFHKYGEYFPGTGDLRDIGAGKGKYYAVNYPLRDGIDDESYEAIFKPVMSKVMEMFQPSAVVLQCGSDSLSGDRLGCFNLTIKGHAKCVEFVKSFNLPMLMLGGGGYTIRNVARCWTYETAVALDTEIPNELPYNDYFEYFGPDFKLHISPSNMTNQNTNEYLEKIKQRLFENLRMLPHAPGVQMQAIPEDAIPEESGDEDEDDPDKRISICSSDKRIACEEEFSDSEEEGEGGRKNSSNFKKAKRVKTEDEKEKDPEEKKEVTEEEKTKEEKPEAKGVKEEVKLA

SMILES: O=C(CCCCCCC(=O)Nc1ccccc1)NO [VORINOSTAT]
- viability at 24 h, 25 µM [4]: 70%
- viability at 24 h, 50 µM [5]: 52%
- Activity [6]: Active
- Activity [7]: inactive
- Activity [8]: inactive

SMILES: CO/N=C(\C(=O)N[C@@H]1C(=O)N2C(C(=O)O)=C(COC(N)=O)CS[C@H]12)c1ccco1 [CEFUROXIME]
- Papp at 6 h, 100 µM [1]: 2.7 ×10⁻⁶ cm/s

SMILES: CCCCCCCCCCCCCCCc1cccc(O)c1
- Papp at 6 h, 100 µM [1]: 3.1 ×10⁻⁶ cm/s

Now from value to compound:

- Papp at 6 h, 100 µM [1]: 5.1 ×10⁻⁶ cm/s
SMILES: CN(C)CCCN1c2ccccc2Sc2ccc(Cl)cc21 [CHLORPROMAZINE]

- inhibition [2]: < 15%
- inhibition [3]: < 15%
SMILES: COc1cccc(CCCCCCCC(=O)O)c1

- Papp at 6 h, 100 µM [1]: 3.75 ×10⁻⁶ cm/s
SMILES: Nc1c2c(nc3ccccc13)CCCC2 [TACRINE]
